Results: ChEMBL document CHEMBL5303300, “EUbOPEN Chemogenomics Library - Multiplex” (2023)
Where “and” joins values, the source holds several entries; their conditions need not be identical. Identical values can stand only once.

System: Fibroblast
Test: Multiplex assay against human fibroblast
Type: toxicity, cell-based
Conditions: number of replicates 2
Outline: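 Per cents of healthy-nucleus cells form the tubulin, mitochondrial-mass and membrane-permeability phenotype values. Live cells were stained at seeding with Hoechst33342, BioTracker Green Microtubule Cytoskeleton Dye, MitoTracker Red and Annexin V Alexa Fluor 680. After compound addition they were imaged on a CQ1 microscope at 37°C and 5% CO2, and CellPathfinder machine-learning gating split them into Hoechst high-intensity objects or normal cells, normal cells into healthy, pyknosed or fragmented nuclei, and pyknosed cells into mitotic or apoptotic.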

[1] = 12 h, 1 µM, compound concentration 1 uM
[2] = 12 h, 10 µM, compound concentration 10 uM
[3] = 24 h, 1 µM, compound concentration 1 uM
[4] = 24 h, 10 µM, compound concentration 10 uM
[5] = 48 h, 1 µM, compound concentration 1 uM
[6] = 48 h, 10 µM, compound concentration 10 uM

COC(=O)Nc1nc2c(s1)-c1c(c(-c3cccnc3)nn1-c1ccc(C3(N(C)C)CC3)cc1)CC2.Cl.Cl
Population Apoptotic (%) [1]: 38% and 45%
Population Fragmented Nuclei (%) [1]: 50% and 26%
Population Healthy Nuclei (%) [1]: 40% and 52%
Population Hoechst High Intensity Objects (%) [1]: 0%
Population Membrane Permeable-Phenotype (%) [1]: 5% and 6%
Population Mitochondria Different-Phenotype (%) [1]: 0%
Population Mitotic Cells (%) [1]: 61% and 54%
Population Normal (%) [1]: 99% and 100%
Population Pyknosed Nuclei (%) [1]: 9% and 21%
Population Tubulin-Different-Phenotype (%) [1]: 29% and 31%
Total Cell Count [1]: 378 and 219
Population Apoptotic (%) [2]: 62% and 41%
Population Fragmented Nuclei (%) [2]: 31% and 34%
Population Healthy Nuclei (%) [2]: 55% and 57%
Population Hoechst High Intensity Objects (%) [2]: 0%
Population Membrane Permeable-Phenotype (%) [2]: 13% and 11%
Population Mitochondria Different-Phenotype (%) [2]: 2% and 4%
Population Mitotic Cells (%) [2]: 37% and 58%
Population Normal (%) [2]: 100% and 99%
Population Pyknosed Nuclei (%) [2]: 12% and 8%
Population Tubulin-Different-Phenotype (%) [2]: 63% and 52%
Total Cell Count [2]: 218 and 427
Population Apoptotic (%) [3]: 60% and 87%
Population Fragmented Nuclei (%) [3]: 50% and 24%
Population Healthy Nuclei (%) [3]: 42% and 60%
Population Hoechst High Intensity Objects (%) [3]: 0%
Population Membrane Permeable-Phenotype (%) [3]: 4%
Population Mitochondria Different-Phenotype (%) [3]: 2% and 3%
Population Normal (%) [3]: 99% and 100%
Population Pyknosed Nuclei (%) [3]: 6% and 15%
Population Tubulin-Different-Phenotype (%) [3]: 20% and 31%
Total Cell Count [3]: 350 and 202
Population Apoptotic (%) [4]: 65% and 52%
Population Fragmented Nuclei (%) [4]: 34% and 36%
Population Healthy Nuclei (%) [4]: 55% and 57%
Population Hoechst High Intensity Objects (%) [4]: 0%
Population Membrane Permeable-Phenotype (%) [4]: 11% and 5%
Population Mitochondria Different-Phenotype (%) [4]: 4% and 3%
Population Mitotic Cells (%) [4]: 34% and 48%
Population Normal (%) [4]: 100% and 99%
Population Pyknosed Nuclei (%) [4]: 10% and 5%
Population Tubulin-Different-Phenotype (%) [4]: 53% and 44%
Total Cell Count [4]: 225 and 437
Population Apoptotic (%) [5]: 52% and 74%
Population Fragmented Nuclei (%) [5]: 51% and 29%
Population Healthy Nuclei (%) [5]: 43% and 56%
Population Hoechst High Intensity Objects (%) [5]: 0%
Population Membrane Permeable-Phenotype (%) [5]: 6% and 5%
Population Mitochondria Different-Phenotype (%) [5]: 2% and 0%
Population Mitotic Cells (%) [5]: 47% and 25%
Population Normal (%) [5]: 99% and 100%
Population Pyknosed Nuclei (%) [5]: 5% and 13%
Population Tubulin-Different-Phenotype (%) [5]: 12% and 21%
Total Cell Count [5]: 339 and 195
Population Apoptotic (%) [6]: 57% and 73%
Population Fragmented Nuclei (%) [6]: 38% and 39%
Population Healthy Nuclei (%) [6]: 58% and 53%
Population Hoechst High Intensity Objects (%) [6]: 0%
Population Membrane Permeable-Phenotype (%) [6]: 3% and 0%
Population Mitochondria Different-Phenotype (%) [6]: 3% and 1%
Population Mitotic Cells (%) [6]: 42% and 26%
Population Normal (%) [6]: 100% and 99%
Population Pyknosed Nuclei (%) [6]: 3% and 6%
Population Tubulin-Different-Phenotype (%) [6]: 42% and 17%
Total Cell Count [6]: 223 and 418

O=C1Nc2ccc(C(=O)c3ccco3)cc2C1=Cc1cc(Cl)c(O)c(Cl)c1 [GW406108X]
Population Apoptotic (%) [1]: 28% and 31%
Population Fragmented Nuclei (%) [1]: 8% and 6%
Population Healthy Nuclei (%) [1]: 65% and 68%
Population Hoechst High Intensity Objects (%) [1]: 0%
Population Membrane Permeable-Phenotype (%) [1]: 6%
Population Mitochondria Different-Phenotype (%) [1]: 1%
Population Mitotic Cells (%) [1]: 71% and 68%
Population Normal (%) [1]: 99% and 100%
Population Pyknosed Nuclei (%) [1]: 25% and 24%
Population Tubulin-Different-Phenotype (%) [1]: 16% and 8%
Total Cell Count [1]: 224 and 230
Population Apoptotic (%) [2]: 44% and 41%
Population Fragmented Nuclei (%) [2]: 8% and 11%
Population Healthy Nuclei (%) [2]: 69% and 67%
Population Hoechst High Intensity Objects (%) [2]: 0% and 2%
Population Membrane Permeable-Phenotype (%) [2]: 6% and 5%
Population Mitochondria Different-Phenotype (%) [2]: 0% and 2%
Population Mitotic Cells (%) [2]: 55% and 58%
Population Normal (%) [2]: 100% and 97%
Population Pyknosed Nuclei (%) [2]: 21% and 20%
Population Tubulin-Different-Phenotype (%) [2]: 18% and 14%
Total Cell Count [2]: 178 and 206
Population Apoptotic (%) [3]: 46% and 45%
Population Fragmented Nuclei (%) [3]: 8% and 9%
Population Healthy Nuclei (%) [3]: 72%
Population Hoechst High Intensity Objects (%) [3]: 0%
Population Membrane Permeable-Phenotype (%) [3]: 5% and 4%
Population Mitochondria Different-Phenotype (%) [3]: 0% and 1%
Population Mitotic Cells (%) [3]: 53% and 55%
Population Normal (%) [3]: 100%
Population Pyknosed Nuclei (%) [3]: 18% and 17%
Population Tubulin-Different-Phenotype (%) [3]: 15% and 10%
Total Cell Count [3]: 248 and 224
Population Apoptotic (%) [4]: 58% and 43%
Population Fragmented Nuclei (%) [4]: 7% and 17%
Population Healthy Nuclei (%) [4]: 71% and 54%
Population Hoechst High Intensity Objects (%) [4]: 0% and 1%
Population Membrane Permeable-Phenotype (%) [4]: 9% and 10%
Population Mitochondria Different-Phenotype (%) [4]: 1%
Population Mitotic Cells (%) [4]: 41% and 56%
Population Normal (%) [4]: 100% and 98%
Population Pyknosed Nuclei (%) [4]: 21% and 28%
Population Tubulin-Different-Phenotype (%) [4]: 27% and 23%
Total Cell Count [4]: 169 and 205
Population Apoptotic (%) [5]: 70% and 55%
Population Fragmented Nuclei (%) [5]: 10% and 9%
Population Healthy Nuclei (%) [5]: 76% and 77%
Population Hoechst High Intensity Objects (%) [5]: 0%
Population Membrane Permeable-Phenotype (%) [5]: 9% and 3%
Population Mitochondria Different-Phenotype (%) [5]: 0%
Population Mitotic Cells (%) [5]: 29% and 44%
Population Normal (%) [5]: 100%
Population Pyknosed Nuclei (%) [5]: 12%
Population Tubulin-Different-Phenotype (%) [5]: 15% and 5%
Total Cell Count [5]: 242 and 224
Population Apoptotic (%) [6]: 61% and 68%
Population Fragmented Nuclei (%) [6]: 11% and 16%
Population Healthy Nuclei (%) [6]: 66% and 56%
Population Hoechst High Intensity Objects (%) [6]: 0% and 1%
Population Membrane Permeable-Phenotype (%) [6]: 12% and 10%
Population Mitochondria Different-Phenotype (%) [6]: 0% and 1%
Population Mitotic Cells (%) [6]: 38% and 31%
Population Normal (%) [6]: 100% and 98%
Population Pyknosed Nuclei (%) [6]: 22% and 26%
Population Tubulin-Different-Phenotype (%) [6]: 36% and 31%
Total Cell Count [6]: 163 and 205
